Test results reported in ChEMBL document CHEMBL1152595, “Synthesis and biological evaluation of 2,3,4-triarylbenzopyran derivatives as SERM and therapeutic agent for breast cancer” (Bioorg Med Chem, 2009).

How the values were obtained:
MDA-MB-231 = assay: Antiproliferative activity against human MDA-MB-231 cells after 48 hrs by MTT assay; type: functional, cell-based
In short: (§1)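 MTT assay: cells seeded at 1 × 10^4 per well in DMEM with 10% FBS, left 24 h at 37 °C in CO2; compounds diluted in medium added alongside vehicle control for 48 h; MTT (5 mg/mL) added for 4 h, formazan dissolved in DMSO, absorbance read at 540 nm; IC50 in µM.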

HEK293 = assay: Antiproliferative activity against human HEK293 cells after 48 hrs by MTT assay; type: cell-based; details: HEK293, 48 h; in short: as §1
MCF7 = assay: Antiproliferative activity against human MCF7 cells after 48 hrs by MTT assay; type: functional, cell-based; in short: as §1
Rattus norvegicus [1] = assay: Estrogenic antagonistic activity in bilaterally ovariectomized Sprague-Dawley rat assessed as inhibition of ethynylesterol-induced uterine weight at 10 mg/kg, po once daily for 3 days measured on day 31 of age; type: functional
In short: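 Antagonism read as uterine fresh weight in rats given compound orally at 10 mg/kg/day alongside 17α-ethynylestradiol (0.02 mg/kg/day); inhibition expressed relative to the ethynylestradiol-only group; means ± SEM, at least six animals per group.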

Rattus norvegicus [2] = assay: Estrogenic agonistic activity in bilaterally ovariectomized Sprague-Dawley rat assessed as uterine weight gain at 10 mg/kg, po once daily for three days measured on day 31 of age; type: functional
In short: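 Immature rats dosed orally once daily for three consecutive days; vehicle-only group as control. Autopsy 24 h after last dose on day 31 of age: vaginal smear taken, uterus excised, blotted and weighed fresh. Vaginal opening, vaginal epithelial cornification and uterine weight increase scored; gain expressed as percent of vehicle control; means ± SEM, at least six per group.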

[3] = Homo sapiens, MDA-MB-231, 48 h, read-out: IC50
[4] = Homo sapiens, MCF7, 48 h, read-out: IC50

Row | Structure (SMILES) | IC50 (MDA-MB-231; mda-mb-231) | IC50 (MCF7; mcf7) | IC50 (MDA-MB-231; [3]) [µM] | IC50 (MCF7; [4]) [µM] | IC50 (HEK293) [µM] | inhibition in vivo at 10 mg/kg (Rattus norvegicus [1]) [%] | Activity (Rattus norvegicus [2]) [%]
1 | CC(=O)Oc1ccc([C@@H]2Oc3ccccc3[C@H](c3ccc(O)cc3)[C@H]2c2ccccc2)cc1 | Not Active | Not Active |  |  | > 100 | 4.2 | 105.18
2 | CC(=O)Oc1ccc([C@@H]2Oc3ccccc3[C@H](c3ccc(OCCCN(C)C)cc3)[C@H]2c2ccccc2)cc1 |  |  | 5.61 | 11 | 14 | 58.4 | 117.2
3 | CC(=O)Oc1ccc([C@@H]2Oc3ccccc3[C@H](c3ccc(OCCN(C(C)C)C(C)C)cc3)[C@H]2c2ccccc2)cc1 | Not Active | Not Active |  |  |  | 73.9 | 146.6
4 | CCN(CC)CCOc1ccc([C@H]2c3ccccc3O[C@@H](c3ccc(OC(C)=O)cc3)[C@@H]2c2ccccc2)cc1 | Not Active |  |  | 11.7 | 16.1 | 59.3 | 41.2
5 | Oc1ccc([C@H]2c3ccccc3O[C@@H](c3ccc(O)cc3)[C@@H]2c2ccccc2)cc1 | Not Active | Not Active |  |  | > 500 | 21.2 | 142.9
6 | CC(C)N(CCOc1ccc([C@H]2c3ccccc3O[C@@H](c3ccc(O)cc3)[C@@H]2c2ccccc2)cc1)C(C)C |  |  | 7.48 | 6.97 | 20.5 | 69 | 225
7 | COc1ccc2c(c1)OC(C)(C)C(c1ccccc1)C2c1ccc(OCCN2CCCC2)cc1 (centres undefined) [ORMELOXIFENE] |  |  |  |  |  | 77.9 | 164.3
8 | CC/C(=C(\c1ccccc1)c1ccc(OCCN(C)C)cc1)c1ccccc1 [TAMOXIFEN] |  |  | 9.86 | 7.65 |  | 27.4 | 208.8

More lines, main results first:

Row | IC50 (MDA-MB-231; mda-mb-231) | IC50 (MCF7; mcf7) | IC50 (MDA-MB-231; [3]) [µM] | IC50 (MCF7; [4]) [µM] | Structure (SMILES) | IC50 (HEK293) [µM] | inhibition in vivo at 10 mg/kg (Rattus norvegicus [1]) [%] | Activity (Rattus norvegicus [2]) [%]
9 |  |  | 17.8 | 18.4 | Oc1ccc([C@@H]2Oc3ccccc3[C@H](c3ccc(OCCN4CCCC4)cc3)[C@H]2c2ccccc2)cc1 | 36.3 | 69.2 | 11.25
10 | Not Active | Not Active |  |  | O=C1c2ccccc2O[C@@H](c2ccc(OCCN3CCCC3)cc2)[C@@H]1c1ccccc1 | 34 | 45.4 | 13.17
11 |  |  | 8.65 | 7.79 | Oc1ccc([C@@H]2Oc3ccccc3[C@H](c3ccc(OCCN4CCCCC4)cc3)[C@H]2c2ccccc2)cc1 | 38.3 | 51.5 | 28.2
12 | Not Active | Not Active |  |  | OC1c2ccccc2O[C@@H](c2ccc(OCCN3CCCC3)cc2)[C@@H]1c1ccccc1 (some centres undefined) |  | 29 | 124.5
13 |  |  | 14 | 16.8 | CC(=O)Oc1ccc([C@@H]2Oc3ccccc3[C@H](c3ccc(OCCN4CCCCC4)cc3)[C@H]2c2ccccc2)cc1 | 29.8 | 51.4 | 171.4
14 | Not Active | Not Active |  |  | CC(=O)Oc1ccc([C@@H]2Oc3ccccc3[C@H](c3ccc(OCCN4CCCCCC4)cc3)[C@H]2c2ccccc2)cc1 | 88.6 | 30.6 | 108.3
